{"source": "paper PMC3773863", "about": "(Bioorganic & medicinal chemistry letters, 2013)", "key": {"NCI-H522 cells": {"test_system": "NCI-H522 cells", "experiment": "MTT anti-proliferation assay, NCI-H522", "type": "cell-based, human", "details": "read-out: IC50 proliferation of NCI-H522 cells, 48 h incubation", "method_in_brief": "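NCI-H522 cells in log-phase growth were exposed at 37 °C to test compound or DMSO vehicle in complete medium for 48 h. They were then given MTT (1 mg/mL in 1X PBS) for 2 h at 37 °C. Absorbance was read at 570 nm and corrected at 630 nm.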"}, "SR leukemia cells": {"test_system": "SR leukemia cells", "experiment": "NCI in vitro human tumor cell screen, SR", "type": "cell-based"}, "[1]": {"test_system": "NCI-H522 non-small cell lung cancer cells", "experiment": "NCI in vitro human tumor cell screen, NCI-H522", "type": "cell-based"}, "[2]": {"test_system": "Colo205 colon cancer cells", "experiment": "NCI in vitro human tumor cell screen, Colo205", "type": "cell-based", "method_in_brief": "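NCI-60 panel screen. GI50 is the log concentration that […]. TGI is the log concentration giving total growth inhibition.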"}, "SF-295 CNS cancer cells": {"test_system": "SF-295 CNS cancer cells", "experiment": "NCI in vitro human tumor cell screen, SF-295", "type": "cell-based", "method_in_brief": "(§1)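 NCI-60 panel screen. GI50 is the log concentration that […]. TGI is the log concentration giving total growth inhibition. LC50 is the log concentration needed to kill 50% of the test population.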"}, "M14 melanoma cells": {"test_system": "M14 melanoma cells", "experiment": "NCI in vitro human tumor cell screen, M14", "type": "cell-based", "method_in_brief": "as §1"}, "[3]": {"test_system": "MDA-MB-435 melanoma cells", "experiment": "NCI in vitro human tumor cell screen, MDA-MB-435", "type": "cell-based"}, "SK-MEL-5 melanoma cells": {"test_system": "SK-MEL-5 melanoma cells", "experiment": "NCI in vitro human tumor cell screen, SK-MEL-5", "type": "cell-based", "method_in_brief": "as §1"}, "[4]": {"test_system": "OVCAR-3 ovarian cancer cells", "experiment": "NCI in vitro human tumor cell screen, OVCAR-3", "type": "cell-based", "method_in_brief": "as §1"}, "[5]": {"test_system": "NCI/ADR-RES ovarian cancer cells", "experiment": "NCI in vitro human tumor cell screen, NCI/ADR-RES", "type": "cell-based", "method_in_brief": "as §1"}, "[6]": {"test_system": "SK-OV-3 ovarian cancer cells", "experiment": "NCI in vitro human tumor cell screen, SK-OV-3", "type": "cell-based", "method_in_brief": "as §1"}, "[7]": {"test_system": "RXF 393 renal cancer cells", "experiment": "NCI in vitro human tumor cell screen, RXF 393", "type": "cell-based", "method_in_brief": "as §1"}, "[8]": {"test_system": "DU-145 prostate cancer cells", "experiment": "NCI in vitro human tumor cell screen, DU-145", "type": "cell-based", "method_in_brief": "as §1"}, "[9]": {"test_system": "MDA-MB-468 breast cancer cells", "experiment": "NCI in vitro human tumor cell screen, MDA-MB-468", "type": "cell-based", "method_in_brief": "as §1"}, "[10]": {"biological_target": "pure porcine brain tubulin proteins (Sus scrofa, UniProt P02550+P02554)", "sequence (P02550 whole entry)": "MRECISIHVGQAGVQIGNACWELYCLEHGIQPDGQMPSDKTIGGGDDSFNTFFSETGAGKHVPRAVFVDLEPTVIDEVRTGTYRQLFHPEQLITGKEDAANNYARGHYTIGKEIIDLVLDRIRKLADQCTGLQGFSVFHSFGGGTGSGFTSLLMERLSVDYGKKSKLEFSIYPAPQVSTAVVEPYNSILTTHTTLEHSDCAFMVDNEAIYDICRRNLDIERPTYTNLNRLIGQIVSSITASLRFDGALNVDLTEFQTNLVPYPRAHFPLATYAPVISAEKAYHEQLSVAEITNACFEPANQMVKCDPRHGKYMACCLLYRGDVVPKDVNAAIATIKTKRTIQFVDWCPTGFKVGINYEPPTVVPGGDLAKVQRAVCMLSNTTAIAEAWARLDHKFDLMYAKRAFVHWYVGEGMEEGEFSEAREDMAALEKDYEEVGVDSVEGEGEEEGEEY", "sequence (P02554 whole entry)": "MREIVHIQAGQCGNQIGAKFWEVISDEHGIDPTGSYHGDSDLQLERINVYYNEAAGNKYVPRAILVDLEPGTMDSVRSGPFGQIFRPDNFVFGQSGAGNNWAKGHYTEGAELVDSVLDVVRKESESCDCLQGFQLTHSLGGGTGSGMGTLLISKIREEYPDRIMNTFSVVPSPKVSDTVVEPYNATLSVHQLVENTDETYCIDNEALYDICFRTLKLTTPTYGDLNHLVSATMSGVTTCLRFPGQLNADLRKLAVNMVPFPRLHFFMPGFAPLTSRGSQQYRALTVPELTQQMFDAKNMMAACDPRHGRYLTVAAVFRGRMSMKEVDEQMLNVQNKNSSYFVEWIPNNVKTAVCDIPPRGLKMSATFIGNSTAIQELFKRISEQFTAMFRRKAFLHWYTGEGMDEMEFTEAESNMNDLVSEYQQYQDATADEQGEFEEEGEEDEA", "experiment": "In vitro tubulin polymerization assay", "type": "biochemical", "details": "GPEM buffer, 37 °C, absorbance 340 nm"}, "[11]": {"test_system": "α-tubulin and β-tubulin in NCI-H522 cells", "experiment": "In vivo tubulin assembly assay", "type": "cell-based, human", "details": "24 h, 6h 10, 30, 100 nM, vincristine and paclitaxel 100 nM"}}}
{"compound": "2-(3-hydroxy-5-methoxyphenyl)-6-pyrrolidin-1-ylquinolin-4-one [Compound 6h]", "values": [{"measurement": "IC50", "setting": "NCI-H522 cells", "result": "42.3 ± 1.2", "unit": "nM"}, {"measurement": "logGI50", "setting": "SR leukemia cells", "result": "< −8.00"}, {"measurement": "logLC50", "setting": "SR leukemia cells", "result": ">−4.00"}, {"measurement": "logTGI", "setting": "SR leukemia cells", "result": "> −4.00"}, {"measurement": "logGI50", "setting": "[1]", "result": "< −8.00"}, {"measurement": "logLC50", "setting": "[1]", "result": "−5.41"}, {"measurement": "logTGI", "setting": "[1]", "result": "< −8.00"}, {"measurement": "logGI50", "setting": "[2]", "result": "−7.27"}, {"measurement": "logTGI", "setting": "[2]", "result": "−6.66"}, {"measurement": "logGI50", "setting": "SF-295 CNS cancer cells", "result": "−6.96"}, {"measurement": "logLC50", "setting": "SF-295 CNS cancer cells", "result": ">−4.00"}, {"measurement": "logTGI", "setting": "SF-295 CNS cancer cells", "result": "−4.95"}, {"measurement": "logGI50", "setting": "M14 melanoma cells", "result": "−7.52"}, {"measurement": "logLC50", "setting": "M14 melanoma cells", "result": ">−4.00"}, {"measurement": "logTGI", "setting": "M14 melanoma cells", "result": "−4.80"}, {"measurement": "logGI50", "setting": "[3]", "result": "< −8.00"}, {"measurement": "logTGI", "setting": "[3]", "result": "−7.53"}, {"measurement": "logGI50", "setting": "SK-MEL-5 melanoma cells", "result": "−7.61"}, {"measurement": "logLC50", "setting": "SK-MEL-5 melanoma cells", "result": "−6.31"}, {"measurement": "logTGI", "setting": "SK-MEL-5 melanoma cells", "result": "−7.18"}, {"measurement": "logGI50", "setting": "[4]", "result": "−7.63"}, {"measurement": "logLC50", "setting": "[4]", "result": "−5.19"}, {"measurement": "logTGI", "setting": "[4]", "result": "−7.05"}, {"measurement": "logGI50", "setting": "[5]", "result": "−7.21"}, {"measurement": "logLC50", "setting": "[5]", "result": ">−4.00"}, {"measurement": "logTGI", "setting": "[5]", "result": "−6.29"}, {"measurement": "logGI50", "setting": "[6]", "result": "−7.63"}, {"measurement": "logLC50", "setting": "[6]", "result": ">−4.00"}, {"measurement": "logTGI", "setting": "[6]", "result": "−4.60"}, {"measurement": "logGI50", "setting": "[7]", "result": "−7.39"}, {"measurement": "logLC50", "setting": "[7]", "result": ">−4.00"}, {"measurement": "logTGI", "setting": "[7]", "result": "−4.62"}, {"measurement": "logGI50", "setting": "[8]", "result": "−7.51"}, {"measurement": "logLC50", "setting": "[8]", "result": ">−4.00"}, {"measurement": "logTGI", "setting": "[8]", "result": "−6.59"}, {"measurement": "logGI50", "setting": "[9]", "result": "−6.58"}, {"measurement": "logLC50", "setting": "[9]", "result": ">−4.00"}, {"measurement": "logTGI", "setting": "[9]", "result": "−5.70"}, {"measurement": "effect on tubulin polymerization", "setting": "[10]", "result": "inhibited tubulin polymerization in a concentration-dependent manner"}]}
{"compound": "CC(=O)O[C@H]1C(=O)[C@@]2(C)[C@H]([C@H](OC(=O)c3ccccc3)[C@]3(O)C[C@H](OC(=O)[C@H](O)[C@@H](NC(=O)c4ccccc4)c4ccccc4)C(C)=C1C3(C)C)[C@]1(OC(C)=O)CO[C@@H]1C[C@@H]2O", "note": "[paclitaxel]", "values": [{"measurement": "effect on α-tubulin and β-tubulin in the cytoskeletal fraction", "setting": "[11]", "result": "caused tubulin polymerization"}]}
{"compound": "CC[C@]1(O)C[C@@H]2CN(CCc3c([nH]c4ccccc34)[C@@](C(=O)OC)(c3cc4c(cc3OC)N(C)[C@H]3[C@@](O)(C(=O)OC)[C@H](OC(C)=O)[C@]5(CC)C=CCN6CC[C@]43[C@@H]65)C2)C1", "note": "[vinblastine]", "values": [{"measurement": "effect on tubulin polymerization", "setting": "[10]", "result": "inhibited tubulin polymerization"}]}
{"compound": "CC[C@]1(O)C[C@H]2CN(CCc3c([nH]c4ccccc34)[C@@](C(=O)OC)(c3cc4c(cc3OC)N(C=O)[C@H]3[C@@](O)(C(=O)OC)[C@H](OC(C)=O)[C@]5(CC)C=CCN6CC[C@]43[C@@H]65)C2)C1", "note": "[vincristine]", "values": [{"measurement": "effect on tubulin polymerization", "setting": "[10]", "result": "inhibited tubulin polymerization"}]}
